Data set [1] in a line: Drug metabolism in pH 7.4 PBS assessed as 3',6'-dimethyl-[1,1':2',1''-terphenyl]-4'-carbaldehyde fromation by HPLC.
Data set [2] is described as follows: Drug metabolism in pH 7.4 PBS assessed as CO bounded myoglobin formation by measuring maximal absorption peak of deoxy-Mb incubated for 2 hrs by UV-vis absorption spectroscopy based myoglobin-CO assay.
Data set [3] can be described thus: Drug metabolism in PBS buffer assessed as half life for carbon monoxide release at pH 7 by HPLC analysis.
Data set [4] deals with T1, Liver carboxylesterase (Sus scrofa, UniProt Q29550).
T1 sequence (Q29550 whole entry): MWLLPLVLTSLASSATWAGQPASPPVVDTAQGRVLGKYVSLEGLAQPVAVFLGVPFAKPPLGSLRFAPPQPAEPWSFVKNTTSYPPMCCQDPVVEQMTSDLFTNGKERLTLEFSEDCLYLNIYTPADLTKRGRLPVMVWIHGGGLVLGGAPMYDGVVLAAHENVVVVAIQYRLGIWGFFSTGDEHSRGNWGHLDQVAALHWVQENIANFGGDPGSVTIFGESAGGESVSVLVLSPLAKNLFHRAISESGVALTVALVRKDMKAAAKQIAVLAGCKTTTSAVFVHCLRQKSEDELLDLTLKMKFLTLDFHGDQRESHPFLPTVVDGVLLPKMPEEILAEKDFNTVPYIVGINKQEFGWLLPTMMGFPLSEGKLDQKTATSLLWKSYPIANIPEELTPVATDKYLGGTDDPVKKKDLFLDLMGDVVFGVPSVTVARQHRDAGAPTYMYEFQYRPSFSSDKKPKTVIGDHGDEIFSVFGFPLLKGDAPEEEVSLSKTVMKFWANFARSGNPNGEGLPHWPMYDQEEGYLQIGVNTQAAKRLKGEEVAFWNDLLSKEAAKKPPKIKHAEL
Description: Drug metabolism in PBS buffer assessed as porcine liver esterase-mediated (1S,4S)-1,4-Dimethyl-7-oxo-5,6-diphenyl-3-(phenylsulfonyl)bicyclo[2.2.1]hept-5-ene-2-carbaldehyde formation at pH 7 at 20 uM incubated for 48 hrs by HPLC analysis. Particulars: pig, isolated protein, pH 7, 48 h. The format is ADME.

The subject of data set [5] is Mus musculus. Description: Hepatoprotective activity in LPS-stimulated ip dosed C57BL/6 mouse assessed as reduction in LPS-induced AST levels pretreated for 30 mins followed by LPS addition and measured after 6 hrs. The format is functional, organism-based.
A short description of data set [6]: Drug metabolism in rabbit serum assessed as esterase-mediated (1S,4S)-1,4-Dimethyl-7-oxo-5,6-diphenyl-3-(phenylsulfonyl)bicyclo[2.2.1]hept-5-ene-2-carbaldehyde metabolite formation by measuring half life by HPLC analysis. The format is ADME, cell-free, Oryctolagus cuniculus. In short, it runs like this:
(§1)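 The prodrug was incubated in mouse, rat, rabbit or human serum. HPLC followed esterase-mediated hydrolysis to the bicyclic intermediate, giving a half-life, and the subsequent beta-elimination was followed for up to 20 h.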

The target of data set [7] is T1, Liver carboxylesterase. The experiment in a line: Drug metabolism in pH 1 SGF assessed as porcine liver esterase-mediated (1S,4S)-1,4-Dimethyl-7-oxo-5,6-diphenyl-3-(phenylsulfonyl)bicyclo[2.2.1]hept-5-ene-2-carbaldehyde formation at 20 uM after 2 mins by HPLC analysis. The format is ADME. Particulars: pig, isolated protein, pH 1, 2 min. In short, it runs like this: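 The prodrug was incubated in simulated gastric fluid (pH ~1) containing porcine liver esterase at 37 °C. HPLC tracked formation of the hydrolysed bicyclic intermediate and of the beta-elimination product for up to 7 h.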

Data set [8] has as its system Mus musculus. Description: Hepatoprotective activity in LPS-stimulated ip dosed C57BL/6 mouse assessed as reduction in LPS-induced ALT levels pretreated for 30 mins followed by LPS addition and measured after 6 hrs. The format is functional, organism-based.
Data set [9] is described as follows: Drug metabolism in rat serum assessed as esterase-mediated (1S,4S)-1,4-Dimethyl-7-oxo-5,6-diphenyl-3-(phenylsulfonyl)bicyclo[2.2.1]hept-5-ene-2-carbaldehyde metabolite formation by measuring half life by HPLC analysis. The format is ADME, cell-free. Put shortly:
as §1

For data set [10], the system named is Mus musculus. Description: Hepato-protective activity in LPS-stimulated C57BL/6 mouse assessed as reduction in LPS-induced liver injury at 10 mg/kg, ip pretreated for 30 mins followed by LPS addition and measured after 6 hrs by hematoxylin and eosin staining based assay. The format is functional, organism-based.
The nature of data set [11]: Drug metabolism in PBS buffer assessed as (1S,4S)-1,4-Dimethyl-7-oxo-5,6-diphenyl-3-(phenylsulfonyl)bicyclo[2.2.1]hept-5-ene-2-carbaldehyde formation at pH 7 at 20 uM in absence of porcine liver esterase after 6 hrs by HPLC analysis. In short, it runs like this:
(§2)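 The prodrug was incubated without porcine liver esterase for up to 6 h, in either PBS (pH 7) or simulated gastric fluid (pH ~1). HPLC monitored hydrolysis to the acetal-cleaved bicyclic intermediate.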

Data set [12] deals with RAW264.7. Description: Antiinflammatory activity in mouse RAW264.7 cells assessed as reduction in LPS-induced TNFalpha secretion preincubated for 4 hrs followed by LPS addition and measured after 1 hr by ELISA. The format is functional, cell-based. Background: In an ELISA, binding on a coated surface is turned into a signal by an enzyme label.
A short description of data set [13]: Drug metabolism in mouse RAW264.7 cells assessed as carbon monoxide release at 50 uM after 5 hrs by COP1-based fluorescence assay. The format is ADME, cell-based. Particulars: raw264.7, 5 h.
Data set [14] relates to RAW264.7. Description: Cytotoxicity against mouse RAW264.7 cells assessed as reduction in cell viability at 50 uM uM incubated for 5 hrs by WST8 assay. The format is cell-based. Particulars: raw264.7, 5 h. In general terms: Formazan colour is commonly taken as a measure of viable cells.
The test system of data set [15] is Mus musculus. The experiment in a line: Antiinflammatory activity in LPS-stimulated ip dosed C57BL/6 mouse assessed as inhibition of LPS-induced serum TNFalpha levels pretreated for 30 mins followed by LPS addition and measured after 6 hrs by ELISA. The format is functional, organism-based.
The nature of data set [16]: Drug metabolism in pH 1 SGF assessed as (1S,4S)-1,4-Dimethyl-7-oxo-5,6-diphenyl-3-(phenylsulfonyl)bicyclo[2.2.1]hept-5-ene-2-carbaldehyde formation at 20 uM in absence of porcine liver esterase after 6 hrs by HPLC analysis. In short, it runs like this: as §2
The nature of data set [17]: Drug metabolism in human serum assessed as esterase-mediated (1S,4S)-1,4-Dimethyl-7-oxo-5,6-diphenyl-3-(phenylsulfonyl)bicyclo[2.2.1]hept-5-ene-2-carbaldehyde metabolite formation by measuring half life by HPLC analysis. The format is ADME, cell-free. Put shortly: as §1
A short description of data set [18]: Drug metabolism in mouse serum assessed as esterase-mediated (1S,4S)-1,4-Dimethyl-7-oxo-5,6-diphenyl-3-(phenylsulfonyl)bicyclo[2.2.1]hept-5-ene-2-carbaldehyde metabolite formation by measuring half life by HPLC analysis. The format is ADME, cell-free. Put shortly:
as §1

Data set [19] addresses T1, Liver carboxylesterase. The experiment in a line: Drug metabolism in PBS buffer assessed as porcine liver esterase-mediated carbon monoxide release at pH 7 at 20 uM incubated for 48 hrs by HPLC analysis. The settings on record: pig, isolated protein, pH 7, 48 h. The format is ADME. Put shortly:
(§3)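 Prodrug at a starting concentration of 20 was incubated with porcine liver esterase (3 U/mL) in PBS containing 5% DMSO at 37 °C. CO release was followed by HPLC as formation of the beta-elimination product.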

In data set [20] the test system is Mus musculus. The experiment in a line: Hepatoprotective activity in LPS-stimulated C57BL/6 mouse assessed as reduction in LPS-induced AST levels at 10 mg/kg, ip pretreated for 30 mins followed by LPS addition and measured after 6 hrs. The format is functional, organism-based.
The test system of data set [21] is Mus musculus. The experiment in a line: Hepatoprotective activity in LPS-stimulated C57BL/6 mouse assessed as reduction in LPS-induced ALT levels at 10 mg/kg, ip pretreated for 30 mins followed by LPS addition and measured after 6 hrs. The format is functional, organism-based.
Data set [22] has as its system Mus musculus. Description: Antiinflammatory activity in LPS-stimulated C57BL/6 mouse assessed as inhibition of LPS-induced serum TNFalpha levels at 10 mg/kg, ip pretreated for 30 mins followed by LPS addition and measured after 6 hrs by ELISA. The format is functional, organism-based.
In data set [23] the test system is RAW264.7. Description: Cytotoxicity against mouse RAW264.7 cells assessed as reduction in cell viability at 200 uM by WST8 assay. The format is cell-based. Particulars: raw264.7, 200 µM.
The subject of data set [24] is RAW264.7. The experiment in a line: Antiinflammatory activity in mouse RAW264.7 cells assessed as reduction in LPS-induced TNFalpha secretion at 12.5 to 100 uM preincubated for 4 hrs followed by LPS addition and measured after 1 hr by ELISA. The format is functional, cell-based.
Data set [25] deals with T1, Liver carboxylesterase. The experiment in a line: Drug metabolism in PBS buffer assessed as porcine liver esterase-mediated (1S,4S)-1,4-Dimethyl-7-oxo-5,6-diphenyl-3-(phenylsulfonyl)bicyclo[2.2.1]hept-5-ene-2-carbaldehyde formation at pH 7 at 20 uM after 36 hrs by HPLC analysis. The settings on record: pig, pH 7, 36 h.
Data set [26] has as its target T1, Liver carboxylesterase. Description: Drug metabolism in PBS buffer assessed as porcine liver esterase-mediated carbon monoxide release at pH 7 at 20 uM after 36 hrs by HPLC analysis. The format is ADME. Particulars: pig, isolated protein, pH 7, 36 h. In short, it runs like this: as §3
Data set [27] deals with T1, Liver carboxylesterase. Description: Drug metabolism in PBS buffer assessed as porcine liver esterase-mediated 3',6'-dimethyl-[1,1':2',1''-terphenyl]-4'-carbaldehyde formation at pH 7 at 20 uM after 36 hrs by HPLC analysis. The settings on record: pig, pH 7, 36 h. In short, it runs like this:
as §3

The values that follow come from ChEMBL document CHEMBL4316601, “Esterase-Sensitive and pH-Controlled Carbon Monoxide Prodrugs for Treating Systemic Inflammation” (J Med Chem, 2019).

Activity calls are given as the source filed them. The rule behind the calls is not given here.

Regarding `C[C@@]12C(=O)[C@](C)(C(c3ccccc3)=C1c1ccccc1)[C@@H](S(=O)(=O)c1ccccc1)[C@H]2C=O`, the Drug metabolism result in data set [1] and in data set [2] was “Metabolite detected” each time. The T1/2 in [3] was found to be 30 min.
Consider `CCCC(=O)OC(OC(=O)CCC)[C@@H]1[C@H](S(=O)(=O)c2ccccc2)[C@]2(C)C(=O)[C@]1(C)C(c1ccccc1)=C2c1ccccc1`, for which the Drug metabolism result in data set [4] is given as “Metabolite_Detected”.
Regarding `CC(=O)OC(OC(C)=O)[C@@H]1[C@H](S(=O)(=O)c2ccccc2)[C@]2(C)C(=O)[C@]1(C)C(c1ccccc1)=C2c1ccccc1`, the Activity entry is “Dose-dependent effect” in [5], “Dose-dependent effect” in data set [8], “Non-Toxic” in data set [14] and “Dose-dependent effect” in [15]. Moreover, the t1/2 in data set [6] is 30 min; in data set [9] it was 10 min; in data set [17] it was 840 min; in data set [18], 3 min; in [19] it was 30 to 480 min. In addition, the Drug metabolism entry in [7] is listed as “Metabolite_Detected”; in data set [11], “Metabolite not detected”; in data set [13], “Metabolite_Detected”; in [4] it was “Metabolite_Detected”; in data set [16], “Metabolite not detected”. The outcome in [10] was Active. In data set [12], the inhibition result is “Dose-dependent effect”.
Turning to `Cc1cc(C=O)c(C)c(-c2ccccc2)c1-c1ccccc1`, the outcome in [20], in data set [21], in [22] and in [10] was inactive. The Activity result in data set [23] was “Non-Toxic”. For the same molecule, the inhibition result in [24] is “inactive”.
For the molecule `C[C@@]12C(=O)[C@](C)(C(c3ccccc3)=C1c1ccccc1)[C@@H](S(=O)(=O)c1ccccc1)[C@H]2C(OC(=O)C1CC1)OC(=O)C1CC1`, the Drug metabolism entry in data set [4] is “Metabolite_Detected”.
For `CC(C)(C)C(=O)OC(OC(=O)C(C)(C)C)[C@@H]1[C@H](S(=O)(=O)c2ccccc2)[C@]2(C)C(=O)[C@]1(C)C(c1ccccc1)=C2c1ccccc1`, the Drug metabolism entry in data set [25], in data set [26] and in data set [27] was “Metabolite_Notdetected” in each case.
